In ChEMBL document CHEMBL4229360, “Antimalarial agents against both sexual and asexual parasites stages: structure-activity relationships and biological studies of the Malaria Box compound 1-[5-(4-bromo-2-chlorophenyl)furan-2-yl]-N-[(piperidin-4-yl)methyl]methanamine (MMV019918) and analogues” (Eur J Med Chem, 2018) one finds Activity, IC50 and CC50 data, which are given here for 20 compounds.

Some results are limits rather than exact numbers.

Data set [1] has as its target T1, Phosphoethanolamine N-methyltransferase (Plasmodium falciparum) (UniProt Q8IDQ9).
T1 sequence (whole entry): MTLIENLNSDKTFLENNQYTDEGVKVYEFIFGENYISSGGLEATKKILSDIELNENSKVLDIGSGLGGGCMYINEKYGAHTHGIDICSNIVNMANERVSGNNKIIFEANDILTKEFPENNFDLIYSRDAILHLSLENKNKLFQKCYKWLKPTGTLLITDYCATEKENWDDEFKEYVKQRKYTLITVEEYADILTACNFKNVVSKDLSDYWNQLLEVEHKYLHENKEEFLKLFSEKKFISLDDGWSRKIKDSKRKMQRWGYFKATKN
Briefly: Inhibition of plasmodium falciparum phosphoethanolamine N-methyltransferase expressed in Escherichia coli assessed as remaining enzyme activity at 100 uM using phosphoethanolamine as substrate and [methyl-14C] SAM by radiochemical assay. A digest of the protocol: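 Recombinant PfPMT purified from E. coli, 2 μg per 100 μL reaction. Buffer 0.1 M HEPES-KOH pH 8.0, 2 mM Na2EDTA, 10% glycerol, 5% DMSO, with 30 μM SAM (100 nCi [methyl-14C]SAM) and 55 μM phosphoethanolamine; radiochemical read-out.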

Data set [2] concerns Plasmodium falciparum. Briefly: Antiplasmodial activity against chloroquine-sensitive Plasmodium falciparum D10 after 72 hrs by lactate dehydrogenase assay. The format is functional, organism-based. The note with it: D10, 72 h. A digest of the protocol:
(§1)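 Asynchronous blood-stage cultures at 1–1.5% parasitemia and 1% final hematocrit in human A+ RBCs, RPMI 1640 with 1% AlbuMax, hypoxanthine, HEPES and glutamine. Serial dilutions from DMSO stocks, final DMSO <1%. Incubated 72 h at 37 °C under 1% O₂/5% CO₂. IC50 is the mean of ≥3 experiments in duplicate.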

Data set [3] relates to Plasmodium falciparum. The data set can be described thus: Antiplasmodial activity against chloroquine-resistant Plasmodium falciparum W2 after 72 hrs by lactate dehydrogenase assay. The format is functional, organism-based. The note with it: W2, 72 h. A digest of the protocol:
as §1

Data set [4] concerns Plasmodium falciparum. Briefly: Gametocytocidal activity against Plasmodium falciparum 3D7 elo1-pfs16-CBG99 late-stage (4 to 5) gametocytes assessed as inhibition of parasite viability after 72 hrs by luciferase reporter assay. The format is functional, organism-based. The note with it: 3D7 elo1-pfs16-CBG99, 72 h. A digest of the protocol: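 Transgenic 3D7elo1-pfs16-CBG99 gametocytes express CBG99 luciferase from the pfs16 promoter. Stage IV–V gametocytes (Giemsa-checked) were exposed at day 8–10 after NAG addition to serial dilutions in complete medium for 72 h. Samples at 2% haematocrit were then mixed 1:1 with D-luciferin (1 mM, pH 5.5 citrate) for 10 min and luminescence was read. IC50 came from non-linear regression, mean of ≥3 experiments in duplicate.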

Data set [5] in a line: Cytotoxicity against mouse NIH/3T3 cells after 24 hrs by neutral red uptake assay. The format is cell-based, NIH3T3. The note with it: read-out: TC50. A digest of the protocol: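 NIH3T3 cells exposed for 24 h; viability by neutral red uptake. Mean of three experiments, six replicates each.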
The subject of data set [6] is Plasmodium falciparum. Briefly: Gametocytocidal activity against Plasmodium falciparum NF54 HGL gametocytes assessed as inhibition of parasite viability after 72 hrs by ONE-Glo reagent based luminescence assay. The format is functional, organism-based. A digest of the protocol:
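NF54 gametocytes raised in 5% haematocrit RPMI1640/10% human serum, with 50 mM NAG on days 4–9. Mainly stage IV gametocytes isolated on day 11 by Percoll gradient and seeded at 5000 cells/well, final DMSO 0.1%. Incubated 72 h at 37 °C, 3% O2, 4% CO2; viability by ONE-Glo luminescence.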

In data set [7] the test system is Plasmodium falciparum. The data set can be described thus: Antiplasmodial activity against asexual blood stage Plasmodium falciparum NF54 after 72 hrs by SYBR green-based fluorometric analysis. The format is functional, organism-based. The note with it: NF54, 72 h. A digest of the protocol:
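Asexual NF54 seeded at 0.83% parasitaemia, 1.5% haematocrit, in RPMI1640 with 10% human serum. Serial dilutions, final DMSO 0.1%. Incubated 72 h at 37 °C under 3% O2, 4% CO2, then read by SYBR Green fluorescence.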

Consider `N#Cc1ccc(-c2ccc(CNCC3CCNCC3)o2)cc1`, for which the Activity in data set [1] worked out at 73.2%. The half-inhibitory concentration (IC50) in the data set with Plasmodium falciparum [2] amounted to 1.1 µM; with Plasmodium falciparum [3], 6.3 µM; with Plasmodium falciparum [4], 18.4 µM.
For `Clc1ccc(-c2ccc(CNCC3CCNCC3)o2)c(Br)c1`, the IC50 worked out at 0.51 µM with Plasmodium falciparum [2], 1.87 µM in the data set with Plasmodium falciparum [3] and 1.1 µM in the data set with Plasmodium falciparum [4]. The CC50 at 24 h in data set [5] is below 5 µM.
In the case of `Clc1cc(Br)ccc1-c1ccc(CNCC2CCNCC2)s1`, the half-inhibitory concentration (IC50) with Plasmodium falciparum [6] came to 0.02 µM; in the data set with Plasmodium falciparum [2], 0.73 µM; in the data set on Plasmodium falciparum [3], 2.2 µM; in the data set on Plasmodium falciparum [4], 0.85 µM; in the data set with Plasmodium falciparum [7] it was 0.28 µM. Besides, the CC50 at 24 h in data set [5] is below 5 µM.
Take `CN(C)c1ccc2nc3ccc(N(C)C)cc3[s+]c2c1` [METHYLENE BLUE ANHYDROUS]: the IC50 in the data set on Plasmodium falciparum [4] is 0.03 µM.
As to `Clc1ccc(-c2nnc(CNCC3CCNCC3)o2)c(Br)c1`, the IC50 was above 13 µM in the data set with Plasmodium falciparum [2], 7.9 µM in the data set with Plasmodium falciparum [3] and above 26 µM in the data set with Plasmodium falciparum [4].
For the compound `Clc1cc(-c2ccccc2)ccc1-c1ccc(CNCC2CCNCC2)o1`, the 50% inhibitory concentration (IC50) in the data set with Plasmodium falciparum [2] was found to be 1 µM; with Plasmodium falciparum [3] it was 3 µM; with Plasmodium falciparum [4], 1.4 µM. Also, the CC50 at 24 h in data set [5] is 5 µM.
Consider `Brc1ccc2cc(CNCC3CCNCC3)sc2c1`, for which the IC50 in the data set on Plasmodium falciparum [6] stood at 0.053 µM; with Plasmodium falciparum [2] it was 1 µM; with Plasmodium falciparum [3], 1.5 µM; in the data set with Plasmodium falciparum [4] it was 1.4 µM; in the data set on Plasmodium falciparum [7] it was 0.73 µM.
Take `Fc1ccc(-c2ccc(CNCC3CCNCC3)o2)cc1`: the half-inhibitory concentration (IC50) in the data set with Plasmodium falciparum [2] amounted to 2.1 µM; in the data set with Plasmodium falciparum [3] it was 7.9 µM; in the data set with Plasmodium falciparum [4], 6 µM.
Taken in the same sequence, the figures for `c1ccc(-c2ccc(CNCC3CCNCC3)o2)cc1` were 3.5 µM, 9.1 µM and 8.6 µM.
Take `Clc1ccc(-c2ccc(CNCC3CCNCC3)s2)c(Br)c1`: the IC50 in the data set on Plasmodium falciparum [6] worked out at 0.028 µM; in the data set with Plasmodium falciparum [2] it was 0.53 µM; in the data set with Plasmodium falciparum [3], 1.4 µM; in the data set on Plasmodium falciparum [4], 0.83 µM; in the data set on Plasmodium falciparum [7], 0.42 µM. Further, the CC50 at 24 h in data set [5] was below 5 µM.
With `C[N+](C)(CCCNCc1ccc(-c2ccc(Cl)cc2Br)o1)Cc1ccccc1`, in data set [1], the Activity came out at 95.8%. Also, the IC50 in the data set on Plasmodium falciparum [2] worked out at 0.55 µM; with Plasmodium falciparum [3], 0.66 µM; in the data set on Plasmodium falciparum [4] it was 4.8 µM.
In the case of `Oc1ccccc1-c1ccc(CNCC2CCNCC2)o1`, the IC50 in the data set on Plasmodium falciparum [6] worked out at 0.29 µM; in the data set on Plasmodium falciparum [2], 4.4 µM; with Plasmodium falciparum [3] it was 9.6 µM; in the data set on Plasmodium falciparum [4] it was 8.3 µM; in the data set with Plasmodium falciparum [7] it was 0.26 µM. For the same compound, the CC50 at 24 h in data set [5] was 7 µM.
As to `FC(F)(F)c1ccc(-c2cccc(CNCC3CCNCC3)n2)cc1`, the 50% inhibitory concentration (IC50) was 0.46 µM with Plasmodium falciparum [2], 3.4 µM in the data set on Plasmodium falciparum [3] and 4 µM in the data set with Plasmodium falciparum [4].
Taken in the same sequence, the figures for `Brc1ccc(-c2ccc(CNCC3CCNCC3)o2)cc1` were 1.1 µM, 8 µM and 4.4 µM.
Taken in the same sequence, the figures for `Clc1ccccc1-c1ccc(CNCC2CCNCC2)o1` were 2.1 µM, 4.3 µM and 5.9 µM.
Regarding `Clc1ccc(-c2nnc(CNCC3CCNCC3)[nH]2)cc1`, the IC50 in the data set with Plasmodium falciparum [2], in the data set with Plasmodium falciparum [3] and in the data set with Plasmodium falciparum [4] was above 13 µM throughout.
For the compound `C[N+](C)(C)CCCNCc1ccc(-c2ccc(Cl)cc2Br)o1`, the half-inhibitory concentration (IC50) with Plasmodium falciparum [2] was 2.5 µM; in the data set on Plasmodium falciparum [3], 5.5 µM; in the data set on Plasmodium falciparum [4] it was above 24 µM.
For `COc1ccccc1-c1ccc(CNCC2CCNCC2)o1`, the IC50 in the data set on Plasmodium falciparum [2] is 10 µM; in the data set on Plasmodium falciparum [3], above 15 µM; with Plasmodium falciparum [4], 11.8 µM. Besides, in data set [5], the CC50 at 24 h turned out to be 53 µM.
For `FC(F)(F)c1ccc(-c2ccc(CNCC3CCNCC3)o2)cc1`, the IC50 turned out to be 0.41 µM with Plasmodium falciparum [2], 1.5 µM in the data set with Plasmodium falciparum [3] and 1.9 µM in the data set with Plasmodium falciparum [4]. Besides, the CC50 at 24 h in data set [5] is 50 µM.
As to `CN(C)CCCNCc1ccc(-c2ccc(Br)cc2Cl)o1`, the 50% inhibitory concentration (IC50) was found to be 1.2 µM in the data set with Plasmodium falciparum [2], 1.4 µM with Plasmodium falciparum [3] and 1.1 µM in the data set with Plasmodium falciparum [4]. Also, the CC50 at 24 h in data set [5] came out at 5 µM.
